Experimental data as given in ChEMBL document CHEMBL2040850, “Indole based cyclooxygenase inhibitors: synthesis, biological evaluation, docking and NMR screening” (Eur J Med Chem, 2012).
The source made the active and inactive calls. No cut-off for these calls is given here.

Experiments:
[1] = target: T1, Prostaglandin G/H synthase 1 (Ovis aries) (UniProt P05979); details: 1 uM
T1 sequence (whole entry): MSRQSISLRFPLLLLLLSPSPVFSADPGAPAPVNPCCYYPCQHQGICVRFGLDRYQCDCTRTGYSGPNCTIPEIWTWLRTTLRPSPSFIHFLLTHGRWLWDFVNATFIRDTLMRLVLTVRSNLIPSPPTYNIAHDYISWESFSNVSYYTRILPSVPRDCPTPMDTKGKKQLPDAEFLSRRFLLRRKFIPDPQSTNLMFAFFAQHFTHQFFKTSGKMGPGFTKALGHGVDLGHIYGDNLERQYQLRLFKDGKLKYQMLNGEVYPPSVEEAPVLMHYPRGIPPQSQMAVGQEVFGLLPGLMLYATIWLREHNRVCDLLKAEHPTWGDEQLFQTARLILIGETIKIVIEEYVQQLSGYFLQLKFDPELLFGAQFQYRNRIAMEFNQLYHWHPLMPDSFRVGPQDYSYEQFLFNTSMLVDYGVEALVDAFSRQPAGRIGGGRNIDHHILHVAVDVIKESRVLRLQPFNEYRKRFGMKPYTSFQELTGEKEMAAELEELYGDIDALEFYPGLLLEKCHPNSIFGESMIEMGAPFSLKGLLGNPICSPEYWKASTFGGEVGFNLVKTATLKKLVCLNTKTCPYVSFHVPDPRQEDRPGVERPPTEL

[2] = target: Prostaglandin G/H synthase 1 (Ovis aries) (UniProt P05979); assay: Inhibition of ovine COX1 assessed as PGE2 formation at 50 uM by enzyme immunoassay
[3] = target: T2, Prostaglandin G/H synthase 2 (Homo sapiens) (UniProt P35354); assay: Inhibition of recombinant human COX2 assessed as PGF2alpha formation at 50 uM by enzyme immunoassay
T2 sequence (whole entry): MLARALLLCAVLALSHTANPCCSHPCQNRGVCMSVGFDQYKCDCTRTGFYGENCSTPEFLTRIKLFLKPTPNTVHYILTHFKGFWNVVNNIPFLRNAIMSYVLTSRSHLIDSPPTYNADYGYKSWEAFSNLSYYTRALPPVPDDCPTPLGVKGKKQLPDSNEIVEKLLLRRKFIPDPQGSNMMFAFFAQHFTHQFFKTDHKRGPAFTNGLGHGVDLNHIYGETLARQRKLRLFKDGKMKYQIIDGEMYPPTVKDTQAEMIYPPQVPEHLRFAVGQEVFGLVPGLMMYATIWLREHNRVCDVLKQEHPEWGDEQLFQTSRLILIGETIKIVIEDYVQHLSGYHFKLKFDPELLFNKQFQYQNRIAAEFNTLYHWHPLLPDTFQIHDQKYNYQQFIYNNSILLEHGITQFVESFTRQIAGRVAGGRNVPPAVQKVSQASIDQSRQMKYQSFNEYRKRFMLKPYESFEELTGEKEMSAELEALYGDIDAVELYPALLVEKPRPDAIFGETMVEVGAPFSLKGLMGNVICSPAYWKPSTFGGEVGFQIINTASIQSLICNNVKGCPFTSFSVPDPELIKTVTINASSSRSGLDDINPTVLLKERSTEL

[4] = target: Prostaglandin G/H synthase 2 (Homo sapiens) (UniProt P35354); assay: Inhibition of human COX2 assessed as PGE2 formation at 100 uM by enzyme immunoassay
[5] = target: T3, Prostaglandin G/H synthase 2 (Ovis aries) (UniProt P79208); assay: Reversible binding affinity to sheep placenta COX2 at 300 uM by STD-NMR spectroscopy
T3 sequence (whole entry): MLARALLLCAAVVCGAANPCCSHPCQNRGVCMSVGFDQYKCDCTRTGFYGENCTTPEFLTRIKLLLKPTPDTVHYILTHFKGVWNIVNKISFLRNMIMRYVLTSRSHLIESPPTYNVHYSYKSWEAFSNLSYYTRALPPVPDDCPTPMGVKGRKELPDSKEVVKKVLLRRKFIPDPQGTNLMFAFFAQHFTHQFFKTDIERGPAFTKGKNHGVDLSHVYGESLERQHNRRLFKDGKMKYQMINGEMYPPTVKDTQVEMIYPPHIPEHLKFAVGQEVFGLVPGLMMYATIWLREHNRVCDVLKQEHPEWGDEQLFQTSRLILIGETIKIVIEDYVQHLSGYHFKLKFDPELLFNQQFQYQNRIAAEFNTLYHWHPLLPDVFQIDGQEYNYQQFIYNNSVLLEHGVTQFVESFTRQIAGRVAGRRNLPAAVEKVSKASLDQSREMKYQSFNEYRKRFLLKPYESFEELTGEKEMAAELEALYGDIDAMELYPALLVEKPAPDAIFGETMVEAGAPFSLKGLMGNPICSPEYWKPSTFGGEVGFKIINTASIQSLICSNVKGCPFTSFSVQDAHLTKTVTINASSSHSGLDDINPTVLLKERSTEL
How it was run: (§1)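 STD-NMR of ligand binding to COX-1 (ram seminal vesicle) or COX-2 (sheep placenta) in 80 mM Tris–HCl pH 8.0 with 0.1% Tween 20 and 300 µM DDC. Final mixture was about 3 µM enzyme and 300 µM ligand, added from a 2 mM DMSO-d6 stock. Protein irradiated at -300 Hz with 51 shaped 90° pulses (2.5 s total saturation), 20 ms spin-lock filter, 1024 transients.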

[6] = target: Prostaglandin G/H synthase 2 (Homo sapiens) (UniProt P35354); assay: Inhibition of recombinant human COX2 assessed as PGE2 formation at 100 uM by enzyme immunoassay
[7] = target: T1, Prostaglandin G/H synthase 1 (Ovis aries); assay: Reversible binding affinity to ram seminal vesicle COX1 at 300 uM by STD-NMR spectroscopy
How it was run: as §1

| inhibition [2] | inhibition [3] | inhibition [4] | SMILES | further results |
| --- | --- | --- | --- | --- |
| – | – | – | COc1ccc2c(c1)c(CC(=O)O)c(C)n2C(=O)c1ccc(Cl)cc1 | inhibition [1]: 46% |
| 35% | – | – | NS(=O)(=O)c1ccc2[nH]c(Cc3ccc(Br)cc3)c(Cc3ccc(Br)cc3)c2c1 | – |
| 21% | 32% | 31% | NS(=O)(=O)c1ccc2[nH]cc(Cc3ccc(Cl)cc3)c2c1 | – |
| – | – | 24% | CS(=O)(=O)c1ccc2[nH]cc(Cc3ccc(Cl)cc3)c2c1 | – |
| 41% | – | – | NS(=O)(=O)c1ccc2[nH]c(Cc3ccc(Cl)cc3)c(Cc3ccc(Cl)cc3)c2c1 | – |
| 14% | – | 9% | CS(=O)(=O)c1ccc2c(c1)c(Cc1ccc(F)cc1)cn2CC(O)CC(F)(F)F (stereo not given) | – |
| 11% | – | 23% | CS(=O)(=O)c1ccc2c(c1)c(Cc1ccc(Cl)cc1)cn2C=CCC(F)(F)F (mixture of isomers) | – |
| 8% | 20% | 34% | CS(=O)(=O)c1ccc2c(c1)c(Cc1ccc(Cl)cc1)cn2CC(O)CC(F)(F)F (stereo not given) | – |
| 18% | – | – | NS(=O)(=O)c1ccc2[nH]c(Cc3ccc(F)cc3)c(Cc3ccc(F)cc3)c2c1 | Activity [5]: Active |
| 12% | 23% | 15% | CS(=O)(=O)c1ccc2c(c1)c(Cc1ccc(Br)cc1)cn2CC(O)CC(F)(F)F (stereo not given) | – |
| – | – | 26% | CS(=O)(=O)c1ccc2[nH]cc(Cc3ccc(Br)cc3)c2c1 | – |
| 8% | 12% | 18% | CS(=O)(=O)c1ccc2c(c1)c(Cc1ccc(F)cc1)cn2C=CCC(F)(F)F (mixture of isomers) | – |
| – | – | – | CS(=O)(=O)c1ccc2[nH]c(Cc3ccc(Br)cc3)c(Cc3ccc(Br)cc3)c2c1 | inhibition [6]: inactive |
| 20% | 21% | 19% | CS(=O)(=O)c1ccc2c(c1)c(Cc1ccc(Br)cc1)cn2C=CCC(F)(F)F (mixture of isomers) | – |
| 25% | 24% | – | CS(=O)(=O)c1ccc2[nH]c(Cc3ccc(Cl)cc3)c(Cc3ccc(Cl)cc3)c2c1 | inhibition [6]: inactive |
| 40% | 32% | 20% | NS(=O)(=O)c1ccc2[nH]cc(Cc3ccc(F)cc3)c2c1 | Activity [7]: Active |
| 19% | 23% | – | NS(=O)(=O)c1ccc2[nH]cc(Cc3ccc(Br)cc3)c2c1 | – |
| 11% | 22% | 27% | NS(=O)(=O)c1ccc(Cc2c[nH]c3ccc(Br)cc23)cc1 | – |
| – | – | – | CS(=O)(=O)c1ccc2[nH]c(Cc3ccc(F)cc3)c(Cc3ccc(F)cc3)c2c1 | inhibition [6]: inactive |
